From ChEMBL document CHEMBL4627393, “Discovery of Potent, Selective, and State-Dependent NaV1.7 Inhibitors with Robust Oral Efficacy in Pain Models: Structure-Activity Relationship and Optimization of Chroman and Indane Aryl Sulfonamides” (J Med Chem, 2020)
One block for each molecule: values may come before it.

Tests used:
[1] = Lipophilicity, log D of the compound; assay type: physicochemical; details: octanol/water
[2] = Cmax in BALB/c mouse at 10 mg/kg, po measured upto 24 hrs by LC/MS-MS analysis; assay type: ADME, organism-based; parameters: dose 10 mg/kg, route oral; details: in vivo
[3] = AUClast in BALB/c mouse at 1 mg/kg, iv measured upto 24 hrs by LC/MS-MS analysis; assay type: ADME, organism-based; parameters: time < 24 hr, dose 1 mg/kg, route intravenous; details: in vivo
[4] = Oral bioavailability in BALB/c mouse at 10 mg/kg measured upto 24 hrs by LC/MS-MS analysis; assay type: ADME, organism-based; details: in vivo
Procedure, shortened: (§1)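 Pharmacokinetics were run with an IV dose of 1 mg/kg and a PO dose of 10 mg/kg. Parameters reported were AUClast, Cmax, CL, T1/2, Vss and %F.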

[5] = Metabolic stability in human liver microsomes assessed as metabolic rate at 1 uM preincubated for 5 mins followed by NADPH addition and measured up to 30 mins by LC/MS-MS analysis; assay type: ADME, Microsome; details: 0.5 h
[6] = AUClast in BALB/c mouse at 10 mg/kg, po measured upto 24 hrs by LC/MS-MS analysis; assay type: ADME, organism-based; parameters: dose 10 mg/kg, time < 24 hr, route oral; details: in vivo
[7] = Clearance in BALB/c mouse at 1 mg/kg, iv measured upto 24 hrs by LC/MS-MS analysis; assay type: ADME, organism-based; details: in vivo
[8] = Cmax in BALB/c mouse at 1 mg/kg, iv measured upto 24 hrs by LC/MS-MS analysis; assay type: ADME, organism-based; parameters: dose 1 mg/kg, route intravenous; details: in vivo
[9] = Volume of distribution at steady state in BALB/c mouse at 1 mg/kg, iv measured upto 24 hrs by LC/MS-MS analysis; assay type: ADME, organism-based; details: in vivo, read-out: Vdss; procedure, shortened: as §1
[10] = Metabolic stability in rat liver microsomes assessed as metabolic rate at 1 uM preincubated for 5 mins followed by NADPH addition and measured up to 30 mins by LC/MS-MS analysis; assay type: ADME, Microsome; details: 0.5 h
[11] = Metabolic stability in mouse liver microsomes assessed as metabolic rate at 1 uM preincubated for 5 mins followed by NADPH addition and measured up to 30 mins by LC/MS-MS analysis; assay type: ADME, Microsome; details: 0.5 h
[12] = Half life in BALB/c mouse at 1 mg/kg, iv measured upto 24 hrs by LC/MS-MS analysis; assay type: ADME, organism-based; details: in vivo

logD [1]: 3.8
Compound: Cn1nccc1-c1cc(C(F)(F)F)ccc1[C@H]1CCOc2cc(S(=O)(=O)Nc3ccc(F)cn3)ccc21

logD [1]: 3.2
Compound: Cn1nccc1-c1cc(C(F)(F)F)ccc1[C@H]1CCOc2cc(S(=O)(=O)Nc3cc(F)ccn3)ccc21

Cmax [2]: 3000 nM
AUC(0-t) at 24 h [3]: 0.9 µM·h
bioavailability [4]: 79%
logD [1]: 2.3
Drug metabolism [5]: 0.02 nmol/min/mg
AUC(0-t) at 24 h [6]: 7.1 µM·h
clearance [7]: 37 mL/min/kg
Cmax [8]: 2200 nM
Vd [9]: 1 L/kg
Drug metabolism [10]: 0.02 nmol/min/mg
Drug metabolism [11]: 0.02 nmol/min/mg
half-life [12]: 24 min
Compound: O=S(=O)(Nc1nccs1)c1ccc2c(c1)OCC[C@@H]2c1ccc(C(F)(F)F)cc1-n1ccnn1

logD [1]: 2.9
Compound: O=S(=O)(Nc1ncc(F)cn1)c1ccc2c(c1)OCC[C@@H]2c1ccc(C(F)(F)F)cc1-c1ccc(F)nc1

logD [1]: 3.6
Compound: Cn1nccc1-c1cc(C(F)(F)F)ccc1[C@H]1CCOc2cc(S(=O)(=O)Nc3cccc(F)n3)ccc21

logD [1]: 2.1
Compound: CN1CCN(c2cc(C(F)(F)F)ccc2[C@H]2CCOc3cc(S(=O)(=O)Nc4nccs4)ccc32)CC1

logD [1]: 1.8
Compound: Cn1nccc1-c1cc(C(F)(F)F)ccc1[C@H]1CCOc2cc(S(=O)(=O)Nc3ccncn3)ccc21
